By IC50 is commonly meant the concentration that inhibits the measured activity by half. High values mean weaker potency, low ones greater potency. In general, Papp refers to a coefficient for how fast a substance crosses the barrier. For orientation: solubility means the dissolved amount per volume that the medium holds.

In brackets after ≈: the same amount, converted by molar mass.

Here are results for seven compounds from ChEMBL document CHEMBL4382292, “Discovery of a Novel cGAMP Competitive Ligand of the Inactive Form of STING” (ACS Med Chem Lett, 2019).

Series [1] concerns the target Stimulator of interferon genes protein (Homo sapiens, UniProt Q86WV6). Briefly: Displacement of [3H]cGAMP from full length human HAQ STING expressed in Trichopulsia ni membranes preincubated for 30 mins followed by [3H]cGAMP addition and measured after 60 mins by scintillation counting method. The format is cell membranes.
The nature of series [2]: Clearance in rat at 0.5 mg/kg, iv or 1 mg/kg, po. It is filed as ADME, organism-based. Conditions: in vivo. In short, it runs like this:
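Rat dosed iv at 0.5 mpk or po at 1 mpk, each as a solution in PEG400/H2O (60:40 (v/v)).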

A short description of series [3]: Intrinsic clearance in rat hepatocytes after 120 mins by LC-MS/MS analysis. The format is ADME, cell-based, Hepatocyte. As to conditions: read-out: CLH.
Series [4] is described as follows: Intrinsic clearance in human hepatocytes after 120 mins by LC-MS/MS analysis. It is filed as ADME, cell-based, Hepatocyte. Conditions: read-out: CLH.
Series [5] can be described thus: Apparent permeability in MDCK cells. It is filed as ADME, cell-based, Canis lupus familiaris. Conditions: dog.
Series [6] can be described thus: Solubility of the compound in FaSSIF solution at 100 uM after overnight incubation by UPLC/DAD analysis. It is filed as physicochemical.

Stimulator of interferon genes protein, sequence (Q86WV6 whole entry, looked up): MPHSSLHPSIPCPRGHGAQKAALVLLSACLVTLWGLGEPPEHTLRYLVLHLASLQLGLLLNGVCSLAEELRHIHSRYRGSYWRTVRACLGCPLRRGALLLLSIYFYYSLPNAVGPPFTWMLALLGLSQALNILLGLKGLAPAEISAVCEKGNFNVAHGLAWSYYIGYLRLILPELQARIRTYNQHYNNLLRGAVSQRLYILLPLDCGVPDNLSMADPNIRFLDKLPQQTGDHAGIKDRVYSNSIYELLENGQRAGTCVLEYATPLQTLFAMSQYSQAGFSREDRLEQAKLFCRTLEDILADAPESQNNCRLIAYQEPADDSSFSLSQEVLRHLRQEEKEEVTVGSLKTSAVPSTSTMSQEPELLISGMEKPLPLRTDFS

As for `N#Cc1ccc([C@@H]2[C@@H](C(=O)O)c3ccccc3C(=O)N2c2ccc3c(c2)CCC3)cc1` (racemic), in series [1], the IC50 was over 20 µM.

For `CC(C)(C)c1ccc(N2C(=O)c3cc(F)ccc3[C@H](CC(=O)O)[C@H]2c2ccc3c(c2)OCCO3)cc1Cl`, the clearance in series [2] was determined as 45 mL/min/kg. Also, the results for the CLint scaled in series [3] and in series [4] were 240 mL/min/kg and 31 mL/min/kg, respectively. Also, in series [5], the Papp came to 18 ×10⁻⁶ cm/s. Further, the solubility at 100 µM in series [6] worked out at 187 µM (≈ 98 µg/mL).

Consider `CC(C)(C)c1ccc(N2C(=O)c3ccccc3[C@H](C(=O)O)[C@H]2c2ccc3c(c2)OCCO3)cc1Cl`, for which the clearance in series [2] is 38 mL/min/kg. The CLint scaled in series [3] came to 158 mL/min/kg; in series [4], 28 mL/min/kg. For the same compound, in series [5], the Papp was 9 ×10⁻⁶ cm/s. The compound further had a solubility at 100 µM in series [6] of 151 µM (≈ 74.3 µg/mL).

Compound `CN(C)c1ccc([C@@H]2[C@@H](C(=O)O)c3ccccc3C(=O)N2c2ccc3c(c2)CCC3)cc1` (racemic) had a half-maximal inhibitory concentration (IC50) in series [1] of over 20 µM.

The compound `O=C(O)[C@H]1c2ccccc2C(=O)N(c2ccc3c(c2)CCC3)[C@@H]1c1ccc(Oc2ccccc2)cc1` (racemic) showed an IC50 in series [1] of over 20 µM.

In series [1], `CC(C)c1ccc(N2C(=O)c3ccccc3[C@H](C(=O)O)[C@H]2c2ccc3ccccc3c2)cc1` (racemic) showed an IC50 of over 20 µM.

Turning to `O=C(O)[C@H]1c2ccccc2C(=O)N(c2ccc3c(c2)CCC3)[C@@H]1c1ccc2c(c1)OC(F)(F)O2` (racemic), the IC50 in series [1] is over 20 µM.
